Results taken from ChEMBL document CHEMBL4715751, “Novel N-substituted indole Schiff bases as dual inhibitors of cyclooxygenase-2 and 5-lipoxygenase enzymes: Synthesis, biological activities in vitro and docking study” (Eur J Med Chem, 2016).
Active and inactive are the calls of the source. The rule behind the calls is not given here.

Tests used:
[1] = biological target: T1, Prostaglandin G/H synthase 1 (Ovis aries, UniProt P05979); experiment: Inhibition of ovine COX-1 assessed as appearance of oxidized TMPD level by EIA method
T1 sequence (P05979 whole entry): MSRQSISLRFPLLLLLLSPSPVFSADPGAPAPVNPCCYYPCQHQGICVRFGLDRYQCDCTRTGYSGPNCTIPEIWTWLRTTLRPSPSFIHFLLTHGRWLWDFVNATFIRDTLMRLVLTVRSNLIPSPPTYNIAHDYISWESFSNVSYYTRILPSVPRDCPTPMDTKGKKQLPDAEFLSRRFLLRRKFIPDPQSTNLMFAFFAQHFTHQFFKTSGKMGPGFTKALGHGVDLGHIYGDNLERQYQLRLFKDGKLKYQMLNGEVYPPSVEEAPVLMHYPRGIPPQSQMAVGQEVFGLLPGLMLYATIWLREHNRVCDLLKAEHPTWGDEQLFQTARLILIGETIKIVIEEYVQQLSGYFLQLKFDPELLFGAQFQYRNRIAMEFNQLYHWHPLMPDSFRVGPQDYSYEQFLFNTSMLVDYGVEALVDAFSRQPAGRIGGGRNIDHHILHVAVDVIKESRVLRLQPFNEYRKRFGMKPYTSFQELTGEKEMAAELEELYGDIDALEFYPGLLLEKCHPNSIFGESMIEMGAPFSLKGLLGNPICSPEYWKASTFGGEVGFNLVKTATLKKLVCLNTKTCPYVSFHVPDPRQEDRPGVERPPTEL

[2] = Inhibition of potato 5-LOX assessed as reduction in hydroperoxide level by EIA method; parameters: species or system Solanum tuberosum
Outline: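 Potato 5-LOX kit detecting hydroperoxides formed by lipoxygenation. Compounds dissolved in minimal DMSO and diluted in 0.1 M Tris HCl, pH 7.4, tested at 0.001, 1, 5, 10 μM. IC50 derived per the manufacturer's instructions, mean of two determinations.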

HUVEC [3] = experiment: Antiinflammatory activity in HUVEC assessed as reduction in TNF-alpha-induced E-selectin expression at 30 to 50 uM preincubated for 30 mins followed by TNF-alpha addition and measured after 4 hrs by ELISA; format: functional; conditions: dose 30-50 µM, time 4.5 hrs; for Activity: Homo sapiens
Outline: (§1)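 HUVECs seeded at 1×10^4/well and grown to confluence; indole derivatives (50 μM) added 30 min before TNFα 10 ng/ml, then 4 h further incubation. Cells fixed and E-selectin (ELAM) measured by ELISA. Parallel Calcein AM read-out monitored non-specific toxicity. Curcumin 10 μM served as positive control.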

HUVEC [4] = experiment: Cytotoxicity against HUVEC assessed as reduction in cell viability measured after 24 hrs by calcein-AM staining based fluorescence analysis; parameters: species or system Homo sapiens; conditions: for Activity: human, huvec, time 24 hrs
HUVEC [5] = experiment: Antiinflammatory activity in HUVEC assessed as reduction in TNF-alpha-induced E-selectin expression at 50 uM preincubated for 30 mins followed by TNF-alpha addition and measured after 4 hrs by ELISA; format: functional; conditions: Homo sapiens, time 4.5 hrs; outline: as §1
CCRF-CEM = experiment: Cytotoxicity against human CEM cells assessed as reduction in cell viability after 72 hrs by calcein-AM staining based fluorescence analysis
Outline: (§2)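 Cells in DMEM with 10% FBS, 2 mmol/l L-glutamine, penicillin/streptomycin, 37 °C, 5% CO2. About 1.0×10^5 cells/ml plated, stabilized 24 h, then compounds added from DMSO stocks (final DMSO ≤0.6%), six 3-fold dilutions, top final concentration generally 50 µM. After 72 h, Calcein AM added for 1 h. Fluorescence expressed as % of DMSO controls; IC50 taken from dose-response curves. Means ±SD of three independent experiments in triplicate.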

MCF7 = experiment: Cytotoxicity against human MCF7 cells assessed as reduction in cell viability after 72 hrs by calcein-AM staining based fluorescence analysis; conditions: MCF7, 72 h; outline: as §2
HeLa = experiment: Cytotoxicity against human HeLa cells assessed as reduction in cell viability after 72 hrs by calcein-AM staining based fluorescence analysis; outline: as §2
BJ = experiment: Cytotoxicity against human BJ cells assessed as reduction in cell viability after 72 hrs by calcein-AM staining based fluorescence analysis; outline: as §2

| IC50 [1] [µM] | IC50 [2] [µM] | SMILES | Activity (HUVEC [3]) | Activity (HUVEC [4]) | Activity (HUVEC [5]) | IC50 (CCRF-CEM) [µM] | IC50 (MCF7) [µM] | IC50 (HeLa) [µM] | IC50 (BJ) [µM] | inhibition at 50 µM (HUVEC [5]) [%] | inhibition (INH) (HUVEC [3]) [%] | IC50 (HUVEC [4]; Homo sapiens, HUVEC) [µM] |
| --- | --- | --- | --- | --- | --- | --- | --- | --- | --- | --- | --- | --- |
| 8.65 | 8.11 | O=C(c1ccc(Cl)cc1)n1cc(/C=N/n2cnnc2)c2ccccc21 | Active | Non-Toxic | – | – | – | – | – | – | – | – |
| 7.65 | 7.54 | Cc1c(/N=C/c2cn(C(=O)c3ccccc3)c3ccccc23)c(=O)n(-c2ccccc2)n1C | Active | Non-Toxic | – | – | – | – | – | – | – | – |
| – | – | O=C(Cn1cc(/C=N/n2cnnc2)c2ccccc21)Nc1ccccc1 | – | – | Active | > 50 | > 50 | > 50 | > 50 | – | – | – |
| – | – | CCOC(=O)c1ccc(NC(=O)Cn2cc(/C=N/n3cnnc3)c3ccccc32)cc1 | – | – | – | > 50 | > 50 | > 50 | 31.3 | 15 | – | – |
| – | – | Cc1ccc(NC(=O)Cn2cc(/C=N/n3cnnc3)c3ccccc32)cc1 | – | – | Active | > 50 | > 50 | > 50 | > 50 | – | – | – |
| 10.8 | 5.78 | Cc1ccc(C(=O)n2cc(/C=N/c3c(C)n(C)n(-c4ccccc4)c3=O)c3ccccc32)cc1 | Active | Non-Toxic | – | – | – | – | – | – | – | – |
| – | – | COc1ccc(NC(=O)Cn2cc(/C=N/c3c(C)n(C)n(-c4ccccc4)c3=O)c3ccccc32)cc1 | – | – | Active | 50 | > 50 | > 50 | 50 | – | – | – |
| 10.4 | 6.54 | O=C(c1ccccc1)n1cc(/C=N/n2cnnc2)c2ccccc21 | Active | Non-Toxic | – | – | – | – | – | – | – | – |
| – | – | CCOC(=O)c1ccc(NC(=O)Cn2cc(/C=N/c3c(C)n(C)n(-c4ccccc4)c3=O)c3ccccc32)cc1 | – | – | Active | 29.7 | 38.1 | 24.8 | 50 | – | – | – |
| – | – | Cc1c(/N=C/c2cn(CC(=O)Nc3ccccc3)c3ccccc23)c(=O)n(-c2ccccc2)n1C | – | – | Active | > 50 | > 50 | > 50 | > 50 | – | – | – |
| – | – | O=C(Cn1cc(/C=N/n2cnnc2)c2ccccc21)Nc1ccc(O)cc1 | – | – | Active | > 50 | > 50 | > 50 | > 50 | – | – | – |
| – | – | Cc1c(/N=C/c2cn(CC(=O)Nc3ccc(O)cc3)c3ccccc23)c(=O)n(-c2ccccc2)n1C | – | – | Active | > 50 | > 50 | > 50 | 50 | – | – | – |
| – | – | COc1ccc(NC(=O)Cn2cc(/C=N/n3cnnc3)c3ccccc32)cc1 | – | – | – | > 50 | > 50 | > 50 | > 50 | 15 | – | – |
| – | – | Cc1c(/N=C/c2c[nH]c3ccccc23)c(=O)n(-c2ccccc2)n1C | – | – | Active | > 50 | > 50 | > 50 | > 50 | – | – | – |
| 7.89 | 6.54 | Cc1ccc(C(=O)n2cc(/C=N/n3cnnc3)c3ccccc32)cc1 | – | Non-Toxic | – | – | – | – | – | – | 33 | – |
| – | – | CC(=O)c1ccc(NC(=O)Cn2cc(/C=N/c3c(C)n(C)n(-c4ccccc4)c3=O)c3ccccc32)cc1 | – | – | Active | 42.9 | > 50 | > 50 | > 50 | – | – | – |
| – | – | Cc1ccc(NC(=O)Cn2cc(/C=N/c3c(C)n(C)n(-c4ccccc4)c3=O)c3ccccc32)cc1 | – | – | Active | 42 | > 50 | > 50 | 49 | – | – | – |
| – | – | CC(=O)c1ccc(NC(=O)Cn2cc(/C=N/n3cnnc3)c3ccccc32)cc1 | – | – | Active | > 50 | > 50 | > 50 | > 50 | – | – | – |
| 9.21 | 7.41 | C(=N\n1cnnc1)/c1cn(Cc2ccccc2)c2ccccc12 | Active | – | – | – | – | – | – | – | – | 14.9 |
| – | – | C(=N\n1cnnc1)/c1c[nH]c2ccccc12 | – | – | Active | > 50 | > 50 | 9.9 | > 50 | – | – | – |
| 11.2 | 5.98 | Cc1c(/N=C/c2cn(Cc3ccccc3)c3ccccc23)c(=O)n(-c2ccccc2)n1C | Active | Non-Toxic | – | – | – | – | – | – | – | – |
| 9.25 | 9.11 | Cc1c(/N=C/c2cn(C(=O)c3ccc(Cl)cc3)c3ccccc23)c(=O)n(-c2ccccc2)n1C | Active | Non-Toxic | – | – | – | – | – | – | – | – |

| SMILES | IC50 [1] [µM] | IC50 [2] [µM] | Activity (HUVEC [3]) | Activity (HUVEC [4]) | Activity (HUVEC [5]) | IC50 (CCRF-CEM) [µM] | IC50 (MCF7) [µM] | IC50 (HeLa) [µM] | IC50 (BJ) [µM] | inhibition at 50 µM (HUVEC [5]) [%] | inhibition (INH) (HUVEC [3]) [%] | IC50 (HUVEC [4]; Homo sapiens, HUVEC) [µM] |
| --- | --- | --- | --- | --- | --- | --- | --- | --- | --- | --- | --- | --- |
| O=c1c(O)c(-c2ccc(O)c(O)c2)oc2cc(O)cc(O)c12 [QUERCETIN] | – | 5.96 | – | – | – | – | – | – | – | – | – | – |
